Assay results reported in ChEMBL document CHEMBL3112579, “Inhibition of 5-oxo-6,8,11,14-eicosatetraenoic acid-induced activation of neutrophils and eosinophils by novel indole OXE receptor antagonists” (J Med Chem, 2014).
Values belong to the molecule of their own block, whether it stands above or below them. Activity calls are given as the source filed them. No cut-off for these calls is given here.

Key:
Oxoeicosanoid receptor 1 [1] = molecular target: T1, Oxoeicosanoid receptor 1 (Homo sapiens, UniProt Q8TDS5); test: Antagonist activity at OXE receptor (unknown origin) expressed in indo-1 loaded neutrophils assessed as inhibition of 5-oxo-ETE-induced calcium mobilization incubated for 2 mins prior to 5-oxo-ETE induction by spectrofluorometric analysis; type: functional
Oxoeicosanoid receptor 1 [2] = molecular target: T1, Oxoeicosanoid receptor 1; test: Antagonist activity at OXE receptor in human neutrophils assessed as inhibition of 5-oxo-ETE-induced calcium mobilization by spectrofluorometric analysis; type: functional
Procedure, shortened: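 Indo-1 AM-loaded human neutrophils (dextran, Ficoll, hypotonic lysis) in PBS with Ca++ 1.8 mM and Mg++ 1 mM, stirred at 37 °C, ex 331/em 410 nm. Vehicle (DMSO) or antagonist at varied concentrations, then 5-oxo-ETE (final 10 nM) 2 min later, then digitonin (0.1%) 1 min later for maximal signal. IC50s are means ± SE of per-experiment IC50 values.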

Rattus norvegicus = test: Drug metabolism in […] in presence of NADPH; type: ADME
[3] = molecular target: Platelet-activating factor receptor (Homo sapiens) (UniProt P25105); test: Antagonist activity at PAF receptor (unknown origin) expressed in indo-1 loaded neutrophils assessed as inhibition of PAF-induced calcium mobilization at 10 uM by spectrofluorometric analysis; type: functional
Procedure, shortened: (§1)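 Human blood neutrophils (dextran sedimentation, Ficoll, hypotonic lysis) loaded with indo-1 AM. Ca++ 1.8 mM and Mg++ 1 mM added to the cuvette. Read at 37 °C with stirring, ex 331/em 410 nm. Vehicle or antagonist (10 μM) added, 5-oxo-ETE (10 nM) 2 min later, second agonist (LTB4, PAF, fMLP or IL-8) after a further 2 min, digitonin (0.1%) 1 min later for maximal fluorescence. Two independent experiments.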

Liver [4] = test: Drug metabolism in Sprague-Dawley rat liver homogenates assessed as retention time of unmetabolized compound at 20 uM by reversed-phase HPLC analysis; type: ADME, tissue-based; conditions: tissue homogenate
Procedure, shortened: (§2)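 Male Sprague-Dawley rat liver homogenized in 0.25 M sucrose and spun at 600 × g for 10 min. Supernatant (0.8 ml) combined with phosphate buffer pH 7.4 (final 50 mM) and NADPH (final 1 mM). Compound (20 μM) incubated 60 min at 37 °C, stopped with ice-cold MeOH. Products analysed by reversed-phase HPLC with UV detection.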

Oxoeicosanoid receptor 1 [5] = molecular target: T1, Oxoeicosanoid receptor 1; test: Antagonist activity at OXE receptor (unknown origin) expressed in anti-CD49d-labeled neutrophils assessed as inhibition of 5-oxo-ETE-induced F-actin polymerization preincubated for 5 mins followed by 5-oxo-ETE induction measured after 20 secs by flow cytometric analysis
Procedure, shortened: (§3)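 Unfractionated human leukocytes (dextran sedimentation, hypotonic lysis) stained 30 min on ice with APC-anti-CD49d, 5.5×10^6 cells/ml in PBS with Ca++/Mg++. Preincubated 5 min at 37 °C with vehicle or inhibitor, then 5-oxo-ETE (final 10 nM) for 20 s. Fixed in formaldehyde (final 8.5%), permeabilized with lysophosphatidylcholine, NBD-phalloidin (final 0.3 μM) overnight at 4 °C, flow cytometry. Eosinophils gated as high side scatter/high CD49d, neutrophils as high side scatter/low CD49d.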

Liver [6] = test: Drug metabolism in Sprague-Dawley rat liver homogenates in presence of ATP, CoA, L-carnitine, NAD+; type: ADME, tissue-based; conditions: tissue homogenate
Homo sapiens = species on record: Homo sapiens; test: Antagonist activity at interleukin-8 receptor (unknown origin) expressed in indo-1 loaded neutrophils assessed as inhibition of IL-8-induced calcium mobilization by spectrofluorometric analysis; procedure, shortened: as §1
[7] = molecular target: T2, fMet-Leu-Phe receptor (Homo sapiens) (UniProt P21462); test: Antagonist activity at FPR1 receptor (unknown origin) expressed in indo-1 loaded neutrophils assessed as inhibition of fMLP-induced calcium mobilization at 10 uM by spectrofluorometric analysis; type: functional; procedure, shortened: as §1
T2 sequence (whole entry): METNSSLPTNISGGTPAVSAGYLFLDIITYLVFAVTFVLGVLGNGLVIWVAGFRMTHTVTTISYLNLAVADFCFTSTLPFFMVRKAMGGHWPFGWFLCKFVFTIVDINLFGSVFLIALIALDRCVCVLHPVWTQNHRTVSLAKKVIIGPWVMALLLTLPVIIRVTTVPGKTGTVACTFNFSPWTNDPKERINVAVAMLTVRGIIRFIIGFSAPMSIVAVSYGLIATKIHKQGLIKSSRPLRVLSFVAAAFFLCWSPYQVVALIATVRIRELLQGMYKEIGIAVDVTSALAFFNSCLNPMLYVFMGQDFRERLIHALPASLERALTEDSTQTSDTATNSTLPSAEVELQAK

[8] = Drug metabolism in Sprague-Dawley rat liver homogenates at 20 uM after 60 mins by reversed-phase HPLC analysis in presence of NADPH; type: ADME, tissue-based; conditions: read-out: Drug metabolism; procedure, shortened: as §2
Liver [9] = test: Drug metabolism in Sprague-Dawley rat liver homogenates assessed as metabolite retention time at 20 uM by reversed-phase HPLC analysis; type: ADME, tissue-based; conditions: tissue homogenate; procedure, shortened: as §2
[10] = molecular target: Leukotriene B4 receptor 1 (Homo sapiens) (UniProt Q15722); test: Antagonist activity at LTB4 receptor (unknown origin) expressed in indo-1 loaded neutrophils assessed as inhibition of LTB4-induced calcium mobilization at 10 uM by spectrofluorometric analysis; type: functional; procedure, shortened: as §1
Oxoeicosanoid receptor 1 [11] = molecular target: T1, Oxoeicosanoid receptor 1; test: Antagonist activity at OXE receptor (unknown origin) expressed in anti-CD49d-labeled eosinophils assessed as inhibition of 5-oxo-ETE-induced F-actin polymerization preincubated for 5 mins followed by 5-oxo-ETE induction measured after 20 secs by flow cytometric analysis
Procedure, shortened: as §3, with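 “s.” for “s. Fixed in formaldehyde (final 8.5%), permeabilized with lysophosphatidylcholine, NBD-phalloidin (final 0.3 μM) overnight at 4 °C, flow cytometry.”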

Oxoeicosanoid receptor 1 [12] = molecular target: T1, Oxoeicosanoid receptor 1; test: Potency index, ratio of compound activity to Gue1654 activity for antagonism of OXE receptor (unknown origin) expressed in anti-CD49d-labeled neutrophils assessed as inhibition of 5-oxo-ETE-induced F-actin polymerization
Oxoeicosanoid receptor 1 [13] = molecular target: T1, Oxoeicosanoid receptor 1; test: Potency index, ratio of compound activity to Gue1654 activity for antagonism of OXE receptor (unknown origin) expressed in anti-CD49d-labeled eosinophils assessed as inhibition of 5-oxo-ETE-induced F-actin polymerization

T1 sequence (Q8TDS5 whole entry): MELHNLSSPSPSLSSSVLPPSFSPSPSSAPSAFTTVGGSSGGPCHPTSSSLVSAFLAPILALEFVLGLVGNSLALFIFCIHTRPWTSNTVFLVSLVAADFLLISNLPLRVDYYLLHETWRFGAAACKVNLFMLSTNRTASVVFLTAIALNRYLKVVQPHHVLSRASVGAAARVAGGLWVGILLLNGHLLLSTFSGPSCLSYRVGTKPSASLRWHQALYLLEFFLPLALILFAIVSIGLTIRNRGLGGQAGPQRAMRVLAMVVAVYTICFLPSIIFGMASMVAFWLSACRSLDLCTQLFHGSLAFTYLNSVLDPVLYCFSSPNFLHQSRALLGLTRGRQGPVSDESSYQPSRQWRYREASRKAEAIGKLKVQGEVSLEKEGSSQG
Sequence of Leukotriene B4 receptor 1 (Homo sapiens) (Q15722 whole entry): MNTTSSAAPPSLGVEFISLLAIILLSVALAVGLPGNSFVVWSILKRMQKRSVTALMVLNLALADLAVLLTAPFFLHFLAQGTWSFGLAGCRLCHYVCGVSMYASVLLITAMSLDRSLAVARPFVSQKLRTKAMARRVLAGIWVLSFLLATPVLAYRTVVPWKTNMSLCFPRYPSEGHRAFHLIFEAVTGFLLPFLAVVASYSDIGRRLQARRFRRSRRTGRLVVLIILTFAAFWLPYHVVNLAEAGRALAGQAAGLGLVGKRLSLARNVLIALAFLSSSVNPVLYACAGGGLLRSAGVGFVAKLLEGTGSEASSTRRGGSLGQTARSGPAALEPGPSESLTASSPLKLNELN
Sequence of Platelet-activating factor receptor (Homo sapiens) (P25105 whole entry): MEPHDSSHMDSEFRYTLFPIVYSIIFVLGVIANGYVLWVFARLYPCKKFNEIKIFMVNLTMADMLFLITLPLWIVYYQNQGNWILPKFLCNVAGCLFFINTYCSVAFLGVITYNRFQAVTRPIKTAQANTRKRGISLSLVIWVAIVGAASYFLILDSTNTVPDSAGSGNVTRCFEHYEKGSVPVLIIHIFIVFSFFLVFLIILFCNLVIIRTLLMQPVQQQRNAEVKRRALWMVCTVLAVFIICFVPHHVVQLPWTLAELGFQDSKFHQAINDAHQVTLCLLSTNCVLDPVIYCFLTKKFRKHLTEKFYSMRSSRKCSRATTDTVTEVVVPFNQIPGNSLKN

IC50 (Oxoeicosanoid receptor 1 [1]): 0.55 µM
Structure (SMILES): CCCCCCCCC/C=C\c1cc2ccccc2n1C(=O)CCCC(=O)O

IC50 (Oxoeicosanoid receptor 1 [1]): 0.026 µM
Structure (SMILES): CCCCCCc1c(C(=O)CC(C)CC(=O)O)c2cc(Br)ccc2n1C (centres undefined)

IC50 (Oxoeicosanoid receptor 1 [1]): 2.15 µM
Structure (SMILES): CCCCCc1cc2ccccc2n1C(=O)CCCC(=O)O

IC50 (Oxoeicosanoid receptor 1 [1]): 0.314 µM
Structure (SMILES): CCCCCCc1c(C(=O)CC(C)CC(=O)O)c2ccccc2n1C (centres undefined)

IC50 (Oxoeicosanoid receptor 1 [1]): 0.566 µM
Structure (SMILES): CCCCCCc1c(C(=O)CCCC(=O)O)c2cc(Cl)ccc2n1C

IC50 (Oxoeicosanoid receptor 1 [1]): 0.7 µM
Structure (SMILES): CCCCCCCCCCCc1cc2ccccc2n1C(=O)CCCC(=O)O

IC50 (Oxoeicosanoid receptor 1 [1]): 9.75 µM
inhibition (Oxoeicosanoid receptor 1 [1]): 50%
Structure (SMILES): CCCCCCc1[nH]c2ccccc2c1C(=O)CCCC(=O)O

IC50 (Oxoeicosanoid receptor 1 [1]): 0.141 µM
Structure (SMILES): CCCCCCc1cc2cc(Cl)ccc2n1C(=O)CC(C)CC(=O)O (centres undefined)

Structure (SMILES): CCCCCCn1cc(C(=O)CCCC(=O)O)c2ccccc21
inhibition (Oxoeicosanoid receptor 1 [1]): Active

IC50 (Oxoeicosanoid receptor 1 [1]): 4.03 µM
Structure (SMILES): CCCC/C=C/c1cc2ccccc2n1C(=O)CCCC(=O)O

IC50 (Oxoeicosanoid receptor 1 [2]): 2.5 µM
Structure (SMILES): CCCCC/C=C\C[C@H](O)/C=C/C=C/C=C/C(=O)CCCC(=O)O

IC50 (Oxoeicosanoid receptor 1 [1]): 11 µM
Structure (SMILES): CCCCCCc1cc2ccccc2n1C(=O)CC(C)(C)CC(=O)O

IC50 (Oxoeicosanoid receptor 1 [1]): > 30 µM
Structure (SMILES): O=C(O)CCCC(=O)n1ccc2ccccc21

IC50 (Oxoeicosanoid receptor 1 [1]): 0.75 µM
Structure (SMILES): CCCCCCCc1cc2ccccc2n1C(=O)CCCC(=O)O

IC50 (Oxoeicosanoid receptor 1 [2]): 0.5 µM
Structure (SMILES): CCCCC/C=C\C[C@H](O)/C=C/C=C\C=C\C(=O)CCCC(=O)O

inhibition (Oxoeicosanoid receptor 1 [1]): Active
Structure (SMILES): CCCCCCc1ccc2ccn(C(=O)CCCC(=O)O)c2c1

IC50 (Oxoeicosanoid receptor 1 [1]): 0.57 µM
Structure (SMILES): CCCCCCCCc1cc2ccccc2n1C(=O)CCCC(=O)O

Drug metabolism (Rattus norvegicus): Active
inhibition [3]: inactive
Retention_time (Liver [4]): 30.2 min
inhibition (Oxoeicosanoid receptor 1 [5]): Active
Drug metabolism (Liver [6]): Not Active
inhibition (Homo sapiens): inactive
inhibition [7]: inactive
metabolised at 1 h, 20 µM [8]: 12%
Retention_time (Liver [9]): 18.2 min
inhibition [10]: inactive
Structure (SMILES): CCCCCCc1cc2ccc(Cl)cc2n1C(=O)CC(C)CC(=O)O (racemic)

IC50 (Oxoeicosanoid receptor 1 [1]): 0.081 µM
Structure (SMILES): CCCCCCc1c(C(=O)CC(C)CC(=O)O)c2ccc(Cl)cc2n1C (centres undefined)

inhibition (Oxoeicosanoid receptor 1 [1]): Active
Structure (SMILES): CCCCCCc1cccc2ccn(C(=O)CCCC(=O)O)c12

IC50 (Oxoeicosanoid receptor 1 [1]): 0.323 µM
Structure (SMILES): CCCCCCc1cc2ccc(OC)cc2n1C(=O)CC(C)CC(=O)O (centres undefined)

IC50 (Oxoeicosanoid receptor 1 [1]): 13.7 µM
Structure (SMILES): CCCCc1cc2ccccc2n1C(=O)CCCC(=O)O

IC50 (Oxoeicosanoid receptor 1 [1]): 1.13 µM
Structure (SMILES): CCCCCCc1cc2ccccc2n1C(=O)CCCC(=O)O

IC50 (Oxoeicosanoid receptor 1 [1]): 6.06 µM
Structure (SMILES): CCCCCCc1c(C(=O)CCCC(=O)O)c2ccccc2n1C

Drug metabolism (Rattus norvegicus): Active
inhibition [3]: inactive
inhibition (Oxoeicosanoid receptor 1 [5]): Active
IC50 (Oxoeicosanoid receptor 1 [11]): 0.033 µM
Drug metabolism (Liver [6]): Not Active
inhibition (Homo sapiens): inactive
inhibition [7]: inactive
Ratio (Oxoeicosanoid receptor 1 [12]): 10
Ratio (Oxoeicosanoid receptor 1 [13]): 10
metabolised at 1 h, 20 µM [8]: 2%
Retention_time (Liver [9]): 14.1 min
inhibition [10]: inactive
Structure (SMILES): CCCCCCc1c(C(=O)CC(C)CC(=O)O)c2cc(Cl)ccc2n1C (racemic)

inhibition (Oxoeicosanoid receptor 1 [1]): Active
Structure (SMILES): CCCCCCc1ccc2c(ccn2C(=O)CCCC(=O)O)c1

IC50 (Oxoeicosanoid receptor 1 [1]): > 30 µM
Structure (SMILES): CCCCCCc1cc2ccccc2n1C(=O)CCC(=O)O

IC50 (Oxoeicosanoid receptor 1 [1]): 0.638 µM
Structure (SMILES): CCCCCCc1cc2cc(Br)ccc2n1C(=O)CC(C)CC(=O)O (centres undefined)

Structure (SMILES): CCCCCCc1nc2ccccc2cc1C(=O)CCCC(=O)O
IC50 (Oxoeicosanoid receptor 1 [1]): > 30 µM

inhibition (Oxoeicosanoid receptor 1 [1]): Active
Structure (SMILES): CCCCCCc1cn(C(=O)CCCC(=O)O)c2ccccc12

IC50 (Oxoeicosanoid receptor 1 [1]): 0.136 µM
Structure (SMILES): CCCCCCc1c(C)c2ccccc2n1C(=O)CC(C)CC(=O)O (centres undefined)

IC50 (Oxoeicosanoid receptor 1 [1]): 0.03 µM
Structure (SMILES): CCCCCCc1cc2ccc(Br)cc2n1C(=O)CC(C)CC(=O)O (centres undefined)

IC50 (Oxoeicosanoid receptor 1 [1]): 1.63 µM
Structure (SMILES): CCCCCCc1cc2ccccc2n1C(=O)CC1(CC(=O)O)CC1
